ChEMBL document CHEMBL4665779, “Novel 2-Substituted 3-Hydroxy-1,6-dimethylpyridin-4(1H)-ones as Dual-Acting Biofilm Inhibitors of Pseudomonas aeruginosa” (J Med Chem, 2020)
Active and inactive are the calls of the source. No cut-off for these calls is given here.

Columns and labels:
[1] = Growth inhibition of Pseudomonas aeruginosa PAO1 at 512 uM by CLSI-based broth microdilution method
How it was run: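 Broth microdilution following CLSI standards: two-fold serial dilutions were made in Mueller-Hinton broth and inoculated with P. aeruginosa to a final OD600 of 0.05. The top final concentration is printed as […].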

Pseudomonas aeruginosa = assay: Antibiofilm activity against Pseudomonas aeruginosa PAO1 assessed as inhibition of biofilm formation after 18 hrs by crystal violet staining based assay; format: functional, organism-based; conditions: PAO1, 18 h
[2] = Metal chelating activity assessed as negative logarithm of total free ferric ion concentration in a solution at 60 uM measured after 48 hrs in presence of CP645 probe and Fe-NTA by fluorescence spectrophotometry analysis
[3] = test system: Pseudomonas aeruginosa PAO1; assay: Induction of iron chelation in Pseudomonas aeruginosa PAO1 assessed as increase in intracellular pyochelin level at 1.25 to 20 uM in presence of 10 uM FeCl3 by fluorescence microplate reader assay; format: cell-based; conditions: dose microM 1.25-20
[4] = test system: Pseudomonas aeruginosa PAO1; assay: Induction of iron chelation in Pseudomonas aeruginosa PAO1 assessed as increase in iron deficiency by measuring change in total ferric ion concentration at 20 uM by inductively coupled plasma mass spectrometry (reference value: 1.91 +/- 0.8 uM)
L02 = assay: Cytotoxicity against human L02 cells assessed as reduction in cell viability at 1.25 to 100 uM after 16 hrs by MTT assay; format: cell-based; conditions: l02, 16 h, dose 1.25-100 µM
How it was run: (§1)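 MTT assay on Vero or LO2 cells seeded at 5000–15000 cells/well for 16 h, then washed with PBS. Compound (0–100 μM) added in DMEM for 16 h at 37 °C, 5% CO2. MTT added for 3 h, formazan dissolved in DMSO with shaking, OD570 read. Triplicate, mean ± SD.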

Vero = assay: Cytotoxicity against African green monkey Vero cells assessed as reduction in cell viability at 1.25 to 100 uM after 16 hrs by MTT assay; format: cell-based; conditions: chlorocebus sabaeus, dose 1.25-100 µM; how it was run: as §1
[5] = test system: Pseudomonas aeruginosa PAO1; assay: Induction of iron chelation in Pseudomonas aeruginosa PAO1 assessed as increase in intracellular pyoverdin level at 1.25 to 20 uM in presence of 10 uM FeCl3 by fluorescence microplate reader assay; format: cell-based; conditions: dose microM 1.25-20

For `Cc1cc(=O)c(O)c(CNS(=O)(=O)c2ccccc2)n1C`, the “growth inhibition (GI)” value [1] was “Non-Toxic” and the IC50 (Pseudomonas aeruginosa) was over 100 µM.

In the case of `COc1cccc(C(=O)NCc2c(O)c(=O)cc(C)n2C)c1`, the “growth inhibition (GI)” value [1] is reported as “Non-Toxic” and the IC50 (Pseudomonas aeruginosa) is reported as over 100 µM.

For `CCCCCCCCCC(=O)CC(=O)NCc1c(O)c(=O)cc(C)n1C`, the “growth inhibition (GI)” value [1] was “Non-Toxic” and the IC50 (Pseudomonas aeruginosa) was over 100 µM.

In the case of `Cc1cc(=O)c(O)c(CNS(=O)(=O)c2ccc(C(C)(C)C)cc2)n1C`, the “growth inhibition (GI)” value [1] is reported as “Non-Toxic” and the IC50 (Pseudomonas aeruginosa) is reported as 51.6 µM.

In the case of `Cc1cc(=O)c(O)c(CNC(=O)c2ccnc(C(F)(F)F)c2)n1C`, the “growth inhibition (GI)” value [1] is reported as “Non-Toxic” and the IC50 (Pseudomonas aeruginosa) is reported as over 100 µM.

With `Cc1cc(=O)c(O)c(CNC2CCCC2)n1C` the “growth inhibition (GI)” value [1] was “Non-Toxic” and the IC50 (Pseudomonas aeruginosa) was 14.9 µM.

For `Cc1cc(=O)c(O)c(CNC(=O)Cc2ccccc2)n1C`, the “growth inhibition (GI)” value [1] was “Non-Toxic” and the IC50 (Pseudomonas aeruginosa) was 28.1 µM.

With `CCCCCCCC(=O)NCc1c(O)c(=O)cc(C)n1C` the “growth inhibition (GI)” value [1] was “Non-Toxic” and the IC50 (Pseudomonas aeruginosa) was over 100 µM.

For `Cc1cc(=O)c(O)c(CNC(=O)C2CCCCC2)n1C`, the “growth inhibition (GI)” value [1] was “Non-Toxic” and the IC50 (Pseudomonas aeruginosa) was 63.4 µM.

For `Cc1cc(=O)c(O)c(CNC(=O)C2CC2)n1C`, the “growth inhibition (GI)” value [1] was “Non-Toxic” and the IC50 (Pseudomonas aeruginosa) was over 100 µM.

With `CCCCCC(=O)NCc1c(O)c(=O)cc(C)n1C` the “growth inhibition (GI)” value [1] was “Non-Toxic” and the IC50 (Pseudomonas aeruginosa) was 57.9 µM.

With `Cc1cc(=O)c(O)c(CNC(=O)c2ccccc2)n1C` the “growth inhibition (GI)” value [1] was “Non-Toxic” and the IC50 (Pseudomonas aeruginosa) was 41.7 µM.

With `COc1ccc(S(=O)(=O)NCc2c(O)c(=O)cc(C)n2C)cc1` the “growth inhibition (GI)” value [1] was “Non-Toxic” and the IC50 (Pseudomonas aeruginosa) was over 100 µM.

For `Cc1cc(=O)c(O)c(CNC2CCN(C)CC2)n1C`, the “growth inhibition (GI)” value [1] was “Non-Toxic” and the IC50 (Pseudomonas aeruginosa) was 35 µM.

With `COc1ccc(CCC(=O)NCc2c(O)c(=O)cc(C)n2C)cc1` the “growth inhibition (GI)” value [1] was “Non-Toxic” and the IC50 (Pseudomonas aeruginosa) was 59.1 µM.

With `CCCCNCc1c(O)c(=O)cc(C)n1C` the “growth inhibition (GI)” value [1] was “Non-Toxic” and the IC50 (Pseudomonas aeruginosa) was 52.5 µM.

In the case of `Cc1cc(=O)c(O)c(CNCC2CN(Cc3ccc(F)cc3)CCO2)n1C` (centres undefined), the “growth inhibition (GI)” value [1] is reported as “Non-Toxic” and the IC50 (Pseudomonas aeruginosa) is reported as over 100 µM.

With `Cc1cc(=O)c(O)c(CNC(C)C)n1C` the “growth inhibition (GI)” value [1] was “Non-Toxic” and the IC50 (Pseudomonas aeruginosa) was 24.5 µM.

In the case of `Cc1cc(=O)c(O)c(CNC(=O)c2ccc(C(F)(F)F)cc2)n1C`, the “growth inhibition (GI)” value [1] is reported as “Non-Toxic” and the IC50 (Pseudomonas aeruginosa) is reported as 61.1 µM.

In the case of `COc1ccc(CCCC(=O)NCc2c(O)c(=O)cc(C)n2C)cc1`, the “growth inhibition (GI)” value [1] is reported as “Non-Toxic” and the IC50 (Pseudomonas aeruginosa) is reported as over 100 µM.

For `Cc1cc(=O)c(O)c(CNS(=O)(=O)c2ccc(F)cc2)n1C`, the “growth inhibition (GI)” value [1] was “Non-Toxic” and the IC50 (Pseudomonas aeruginosa) was over 100 µM.

In the case of `Cc1c(O)c(=O)ccn1C` [DEFERIPRONE], the log(activity) [2] is reported as -20.8, the Activity [3] is reported as “Active” and the Activity [4] is reported as 1.23 µM. The Activity (L02) was “Non-Toxic”, the Activity (Vero) was “Non-Toxic” and the Activity [5] was “inactive”. The IC50 (Pseudomonas aeruginosa) was over 100 µM.

In the case of `Cc1cc(=O)c(O)c(CNC(=O)c2cccc3ccccc23)n1C`, the “growth inhibition (GI)” value [1] is reported as “Non-Toxic” and the IC50 (Pseudomonas aeruginosa) is reported as 75.6 µM.

With `Cc1cc(=O)c(O)c(CNC(=O)C2CCC2)n1C` the “growth inhibition (GI)” value [1] was “Non-Toxic” and the IC50 (Pseudomonas aeruginosa) was 64.1 µM.

In the case of `Cc1cc(=O)c(O)c(CNC(=O)Cc2ccc(Cl)cc2)n1C`, the “growth inhibition (GI)” value [1] is reported as “Non-Toxic” and the IC50 (Pseudomonas aeruginosa) is reported as over 100 µM.

With `Cc1cc(=O)c(O)c(CNC(=O)C2CCCO2)n1C` (centres undefined) the “growth inhibition (GI)” value [1] was “Non-Toxic” and the IC50 (Pseudomonas aeruginosa) was 26.5 µM.

In the case of `Cc1cc(=O)c(O)c(CNS(=O)(=O)c2cccc3c2NCCC3)n1C`, the “growth inhibition (GI)” value [1] is reported as “Non-Toxic” and the IC50 (Pseudomonas aeruginosa) is reported as 35.3 µM.

For `CCCCC(=O)NCc1c(O)c(=O)cc(C)n1C`, the “growth inhibition (GI)” value [1] was “Non-Toxic” and the IC50 (Pseudomonas aeruginosa) was 56.9 µM.

For `COc1ccc(C(=O)NCc2c(O)c(=O)cc(C)n2C)cc1`, the “growth inhibition (GI)” value [1] was “Non-Toxic” and the IC50 (Pseudomonas aeruginosa) was 38.4 µM.

In the case of `Cc1cc(=O)c(O)c(CNCCCN2CCN(C)CC2)n1C`, the “growth inhibition (GI)” value [1] is reported as “Non-Toxic” and the IC50 (Pseudomonas aeruginosa) is reported as 16.9 µM.

With `CCCC(=O)NCc1c(O)c(=O)cc(C)n1C` the “growth inhibition (GI)” value [1] was “Non-Toxic” and the IC50 (Pseudomonas aeruginosa) was 45.1 µM.

In the case of `Cc1cc(=O)c(O)c(CNC(=O)c2ccncc2)n1C`, the “growth inhibition (GI)” value [1] is reported as “Non-Toxic” and the IC50 (Pseudomonas aeruginosa) is reported as over 100 µM.

With `Cc1cc(=O)c(O)c(CNC(=O)Cc2ccc(F)cc2)n1C` the “growth inhibition (GI)” value [1] was “Non-Toxic” and the IC50 (Pseudomonas aeruginosa) was 55 µM.

With `Cc1cc(=O)c(O)c(CNC(=O)C2CCCC2)n1C` the “growth inhibition (GI)” value [1] was “Non-Toxic” and the IC50 (Pseudomonas aeruginosa) was 65.1 µM.

For `CCCCCNCc1c(O)c(=O)cc(C)n1C`, the “growth inhibition (GI)” value [1] was “Non-Toxic” and the IC50 (Pseudomonas aeruginosa) was over 100 µM.

In the case of `COc1ccccc1C(=O)NCc1c(O)c(=O)cc(C)n1C`, the “growth inhibition (GI)” value [1] is reported as “Non-Toxic” and the IC50 (Pseudomonas aeruginosa) is reported as 69.7 µM.

In the case of `Cc1cc(=O)c(O)c(CNS(=O)(=O)c2ccc(-c3ccccc3)cc2)n1C`, the “growth inhibition (GI)” value [1] is reported as “Non-Toxic” and the IC50 (Pseudomonas aeruginosa) is reported as over 100 µM.

In the case of `Cc1ccc(S(=O)(=O)NCc2c(O)c(=O)cc(C)n2C)cc1`, the “growth inhibition (GI)” value [1] is reported as “Non-Toxic” and the IC50 (Pseudomonas aeruginosa) is reported as 59.3 µM.

For `Cc1cc(=O)c(O)c(CNC(=O)CC2CCCCC2)n1C`, the “growth inhibition (GI)” value [1] was “Non-Toxic” and the IC50 (Pseudomonas aeruginosa) was 46.8 µM.

With `COc1ccc(CC(=O)NCc2c(O)c(=O)cc(C)n2C)cc1` the “growth inhibition (GI)” value [1] was “Non-Toxic” and the IC50 (Pseudomonas aeruginosa) was 65.5 µM.

With `Cc1cc(=O)c(O)c(CNC(=O)c2ccc(F)cc2)n1C` the “growth inhibition (GI)” value [1] was “Non-Toxic” and the IC50 (Pseudomonas aeruginosa) was over 100 µM.

For `COc1cccc(NCc2c(O)c(=O)cc(C)n2C)c1`, the “growth inhibition (GI)” value [1] was “Non-Toxic” and the IC50 (Pseudomonas aeruginosa) was over 100 µM.
